ChEMBL document CHEMBL5104225, “Synthesis and structure-activity relationship studies of N-terminal analogues of the lipopeptide antibiotics brevicidine and laterocidine” (RSC Med Chem, 2022)
In brackets after ≈: the same amount, converted by molar mass. Bridge positions count the residues as written; N and C are the ends. Square brackets hold non-standard residues; d marks the D form. Peptide text beside a SMILES is read from it. * marks the point of attachment. Palmitoyl = CCCCCCCCCCCCCCCC(=O)*; Myristoyl = CCCCCCCCCCCCCC(=O)*; Lauroyl = CCCCCCCCCCCC(=O)*; Decanoyl = CCCCCCCCCC(=O)*; dOrn = NCCC[C@@H](N)C(=O)O; Octanoyl = CCCCCCCC(=O)*; Orn = NCCC[C@H](N)C(=O)O; Hexanoyl = CCCCCC(=O)*; Butyryl = CCCC(=O)*

How the values were obtained:
Erythrocyte = assay: Hemolytic activity in sheep red blood cell assessed as hemolysis at 64 ug/ml incubated for 1 hrs relative to control; type: toxicity, cell-based, Ovis aries; conditions: at 64 µg/mL
Outline: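 Defibrinated sheep erythrocytes were washed five times in PBS with 0.002% Tween20 and normalized so the positive control read 2.5–3.0 at 415 nm. Cells were mixed with peptide at 64 µg/mL and held 1 h at 37 °C, shaking 500 rpm, then centrifuged. Supernatant A415 was background-corrected against buffer and expressed as % of 0.1% Triton X-100. Run in triplicate.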

Escherichia coli [1] = assay: Antibacterial activity against colistin-resistant Escherichia coli ATCC 25922 carrying MCR-1 gene assessed as inhibition of bacterial growth incubated for 18 hrs by CLSI protocol based method; type: functional
Outline: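 Broth microdilution MIC. MCR-1 strain grown from glycerol stock in TSB with kanamycin (16 h, 37 °C, 220 rpm), diluted 100-fold in the same medium and grown to OD600 about 0.5. Cells were diluted in MHB to 2×10^5 CFU/mL and added 1:1 to serial dilutions in MHB. Incubated 18 h, 37 °C, 600 rpm; visual lowest no-growth concentration; three technical replicates.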

Pseudomonas aeruginosa = assay: Antibacterial activity against Pseudomonas aeruginosa PAO1 assessed as inhibition of bacterial growth incubated for 18 hrs by CLSI protocol based method; type: functional
Outline: (§1)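 Single colonies from blood agar (16 h, 37 °C) grown in TSB at 37 °C, 220 rpm to OD600 ~0.5, then diluted in MHB to 2×10^5 CFU/mL. Mixed with serial MHB dilutions of DMSO stocks in polypropylene plates, sealed, and incubated 18 h at 37 °C, 600 rpm. MIC was taken as the lowest concentration with no visible growth; three technical replicates.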

Staphylococcus aureus = assay: Antibacterial activity against Staphylococcus aureus USA300 assessed as inhibition of bacterial growth incubated for 18 hrs by CLSI protocol based method; type: functional; outline: as §1
Escherichia coli [2] = assay: Antibacterial activity against Escherichia coli ATCC 25922 assessed as inhibition of bacterial growth incubated for 18 hrs by CLSI protocol based method; type: functional
Outline: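 Broth microdilution MIC. Strain streaked from glycerol stock on sheep blood agar (16 h, 37 °C); a colony was grown in TSB at 37 °C, 220 rpm, to OD600 about 0.5. Cells were diluted in MHB to 2×10^5 CFU/mL and added 1:1 to serial dilutions in MHB in polypropylene plates.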

Klebsiella pneumoniae = assay: Antibacterial activity against Klebsiella pneumoniae ATCC 13883 assessed as inhibition of bacterial growth incubated for 18 hrs by CLSI protocol based method; type: functional; outline: as §1
Acinetobacter baumannii = assay: Antibacterial activity against Acinetobacter baumannii ATCC 17961 assessed as inhibition of bacterial growth incubated for 18 hrs by CLSI protocol based method; type: functional; outline: as §1

In the case of COLISTIN, the Activity (Erythrocyte) is reported as under 0.1%.
With `CCCC(=O)N[C@H](CC(N)=O)C(=O)N[C@H](Cc1ccc(O)cc1)C(=O)N[C@H](Cc1c[nH]c2ccccc12)C(=O)N[C@H](CCCN)C(=O)N[C@@H](CCCN)C(=O)NCC(=O)N[C@H](CCCN)C(=O)N[C@@H](Cc1c[nH]c2ccccc12)C(=O)N[C@@H]1C(=O)N[C@@H]([C@@H](C)CC)C(=O)NCC(=O)N[C@@H](CO)C(=O)O[C@@H]1C` (Butyryl-[dN][dY][dW][dOrn][Orn]G[dOrn]WTIGS; ester 9-C) the MIC (Escherichia coli [1]) was 32 µg/mL (≈ 21.7 µM), the MIC (Pseudomonas aeruginosa) was 16 µg/mL (≈ 10.8 µM) and the MIC (Staphylococcus aureus) was over 32 µg/mL. The MIC (Escherichia coli [2]) was 32 µg/mL (≈ 21.7 µM), the MIC (Klebsiella pneumoniae) was 8 µg/mL (≈ 5.41 µM) and the MIC (Acinetobacter baumannii) was 32 µg/mL (≈ 21.7 µM).
`CCCCCC(=O)N[C@H](CO)C(=O)N[C@H](Cc1ccc(O)cc1)C(=O)N[C@H](Cc1c[nH]c2ccccc12)C(=O)N[C@H](CCCN)C(=O)N[C@@H](CCCN)C(=O)NCC(=O)N[C@H](CCCN)C(=O)N[C@@H](Cc1c[nH]c2ccccc12)C(=O)N[C@@H]1C(=O)N[C@@H]([C@@H](C)CC)C(=O)N[C@@H](CC(N)=O)C(=O)NCC(=O)NCC(=O)O[C@@H]1C` (Hexanoyl-[dS][dY][dW][dOrn][Orn]G[dOrn]WTINGG; ester 9-C) was tested, and the MIC (Escherichia coli [1]) was 8 µg/mL (≈ 5.12 µM), the MIC (Pseudomonas aeruginosa) was 4 µg/mL (≈ 2.56 µM) and the MIC (Staphylococcus aureus) was over 32 µg/mL. It also gave an MIC (Escherichia coli [2]) of 4 µg/mL (≈ 2.56 µM), an MIC (Klebsiella pneumoniae) of 8 µg/mL (≈ 5.12 µM) and an MIC (Acinetobacter baumannii) of 16 µg/mL (≈ 10.2 µM).
For `CCCCCCCCCC(=O)N[C@H](CC(N)=O)C(=O)N[C@H](Cc1ccc(O)cc1)C(=O)N[C@H](Cc1c[nH]c2ccccc12)C(=O)N[C@H](CCCN)C(=O)N[C@@H](CCCN)C(=O)NCC(=O)N[C@H](CCCN)C(=O)N[C@@H](Cc1c[nH]c2ccccc12)C(=O)N[C@@H]1C(=O)N[C@@H]([C@@H](C)CC)C(=O)NCC(=O)N[C@@H](CO)C(=O)O[C@@H]1C` (Decanoyl-[dN][dY][dW][dOrn][Orn]G[dOrn]WTIGS; ester 9-C), the MIC (Escherichia coli [1]) was 4 µg/mL (≈ 2.56 µM), the MIC (Pseudomonas aeruginosa) was 8 µg/mL (≈ 5.12 µM) and the MIC (Staphylococcus aureus) was 32 µg/mL (≈ 20.5 µM). For the same molecule, the MIC (Escherichia coli [2]) was 4 µg/mL (≈ 2.56 µM), the MIC (Klebsiella pneumoniae) was 4 µg/mL (≈ 2.56 µM) and the MIC (Acinetobacter baumannii) was 4 µg/mL (≈ 2.56 µM).
In the case of `CCCC(=O)N[C@H](CO)C(=O)N[C@H](Cc1ccc(O)cc1)C(=O)N[C@H](Cc1c[nH]c2ccccc12)C(=O)N[C@H](CCCN)C(=O)N[C@@H](CCCN)C(=O)NCC(=O)N[C@H](CCCN)C(=O)N[C@@H](Cc1c[nH]c2ccccc12)C(=O)N[C@@H]1C(=O)N[C@@H]([C@@H](C)CC)C(=O)N[C@@H](CC(N)=O)C(=O)NCC(=O)NCC(=O)O[C@@H]1C` (Butyryl-[dS][dY][dW][dOrn][Orn]G[dOrn]WTINGG; ester 9-C), the MIC (Escherichia coli [1]) is reported as 32 µg/mL (≈ 20.9 µM), the MIC (Pseudomonas aeruginosa) is reported as 8 µg/mL (≈ 5.21 µM) and the MIC (Staphylococcus aureus) is reported as over 32 µg/mL. For the same molecule, the MIC (Escherichia coli [2]) was 16 µg/mL (≈ 10.4 µM), the MIC (Klebsiella pneumoniae) was 32 µg/mL (≈ 20.9 µM) and the MIC (Acinetobacter baumannii) was over 32 µg/mL.
`CCCCCCCC(=O)N[C@H](CO)C(=O)N[C@H](Cc1ccc(O)cc1)C(=O)N[C@H](Cc1c[nH]c2ccccc12)C(=O)N[C@H](CCCN)C(=O)N[C@@H](CCCN)C(=O)NCC(=O)N[C@H](CCCN)C(=O)N[C@@H](Cc1c[nH]c2ccccc12)C(=O)N[C@@H]1C(=O)N[C@@H]([C@@H](C)CC)C(=O)N[C@@H](CC(N)=O)C(=O)NCC(=O)NCC(=O)O[C@@H]1C` (Octanoyl-[dS][dY][dW][dOrn][Orn]G[dOrn]WTINGG; ester 9-C) was tested, and the MIC (Escherichia coli [1]) was 2 µg/mL (≈ 1.26 µM), the MIC (Pseudomonas aeruginosa) was 2 µg/mL (≈ 1.26 µM) and the MIC (Staphylococcus aureus) was over 32 µg/mL. For the same molecule, the MIC (Escherichia coli [2]) was 2 µg/mL (≈ 1.26 µM), the MIC (Klebsiella pneumoniae) was 2 µg/mL (≈ 1.26 µM) and the MIC (Acinetobacter baumannii) was 4 µg/mL (≈ 2.51 µM).
Work on `CCCCCCCCCCCC(=O)N[C@H](CC(N)=O)C(=O)N[C@H](Cc1ccc(O)cc1)C(=O)N[C@H](Cc1c[nH]c2ccccc12)C(=O)N[C@H](CCCN)C(=O)N[C@@H](CCCN)C(=O)NCC(=O)N[C@H](CCCN)C(=O)N[C@@H](Cc1c[nH]c2ccccc12)C(=O)N[C@@H]1C(=O)N[C@@H]([C@@H](C)CC)C(=O)NCC(=O)N[C@@H](CO)C(=O)O[C@@H]1C` (Lauroyl-[dN][dY][dW][dOrn][Orn]G[dOrn]WTIGS; ester 9-C) yielded an MIC (Escherichia coli [1]) of 8 µg/mL (≈ 5.03 µM), an MIC (Pseudomonas aeruginosa) of 16 µg/mL (≈ 10.1 µM) and an MIC (Staphylococcus aureus) of 32 µg/mL (≈ 20.1 µM). It also gave an MIC (Escherichia coli [2]) of 8 µg/mL (≈ 5.03 µM), an MIC (Klebsiella pneumoniae) of 8 µg/mL (≈ 5.03 µM) and an MIC (Acinetobacter baumannii) of 4 µg/mL (≈ 2.52 µM).
`CCCCCCCCCCCCCC(=O)N[C@H](CO)C(=O)N[C@H](Cc1ccc(O)cc1)C(=O)N[C@H](Cc1c[nH]c2ccccc12)C(=O)N[C@H](CCCN)C(=O)N[C@@H](CCCN)C(=O)NCC(=O)N[C@H](CCCN)C(=O)N[C@@H](Cc1c[nH]c2ccccc12)C(=O)N[C@@H]1C(=O)N[C@@H]([C@@H](C)CC)C(=O)N[C@@H](CC(N)=O)C(=O)NCC(=O)NCC(=O)O[C@@H]1C` (Myristoyl-[dS][dY][dW][dOrn][Orn]G[dOrn]WTINGG; ester 9-C) was tested, and the MIC (Escherichia coli [1]) was 8 µg/mL (≈ 4.78 µM), the MIC (Pseudomonas aeruginosa) was 8 µg/mL (≈ 4.78 µM) and the MIC (Staphylococcus aureus) was 16 µg/mL (≈ 9.55 µM). It also gave an MIC (Escherichia coli [2]) of 8 µg/mL (≈ 4.78 µM), an MIC (Klebsiella pneumoniae) of 8 µg/mL (≈ 4.78 µM) and an MIC (Acinetobacter baumannii) of 2 µg/mL (≈ 1.19 µM).
With `CCCCCCCCCCCCCCCC(=O)N[C@H](CO)C(=O)N[C@H](Cc1ccc(O)cc1)C(=O)N[C@H](Cc1c[nH]c2ccccc12)C(=O)N[C@H](CCCN)C(=O)N[C@@H](CCCN)C(=O)NCC(=O)N[C@H](CCCN)C(=O)N[C@@H](Cc1c[nH]c2ccccc12)C(=O)N[C@@H]1C(=O)N[C@@H]([C@@H](C)CC)C(=O)N[C@@H](CC(N)=O)C(=O)NCC(=O)NCC(=O)O[C@@H]1C` (Palmitoyl-[dS][dY][dW][dOrn][Orn]G[dOrn]WTINGG; ester 9-C) the MIC (Escherichia coli [1]) was 32 µg/mL (≈ 18.8 µM), the MIC (Pseudomonas aeruginosa) was 32 µg/mL (≈ 18.8 µM) and the MIC (Staphylococcus aureus) was 32 µg/mL (≈ 18.8 µM). It also gave an MIC (Escherichia coli [2]) of 32 µg/mL (≈ 18.8 µM), an MIC (Klebsiella pneumoniae) of over 32 µg/mL and an MIC (Acinetobacter baumannii) of 4 µg/mL (≈ 2.35 µM).
